The source made the active and inactive calls.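 The calls were made as follows, unless noted: active = viability at or below 10% of carrier control in both of two separate runs; inconclusive = viability at or below 10% in only one of the two runs; inactive = the rest.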

16 molecules from PubChem BioAssay can be followed below.

The nature of test [1]: Her2 expression decrease, cell viability multiplex – SKBR3 breast tumor cells, AlphaScreen, ATP viability, primary screen (AID 461;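 active = Her2 level under about 52% in both replicate screens, with viability over 70% of control, limit read from the data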;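 as to Her2 level: lower value means less Her2 protein in the cells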;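 as to viability: percent of carrier control wells set as 100% viability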). The settings on record: SKBR3 Her2 protein level, 18-24 h, measured here: SKBR3 viability, ATP luminescence, at 10 µM. (In Alpha technology, singlet oxygen from a donor bead excites a nearby acceptor bead.)
For test [2], the target named is Receptor tyrosine-protein kinase erbB-2 (Homo sapiens) (UniProt P04626). Described as above. The note with it: 18-24 h, at 10 µM, stronger effect = lower value.
Test [3] can be described thus: reduced viability of SK-BR-3 breast cancer cells – cell-based, 24 h, human, pilot screen (AID 572).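 Also: compound exposure lasted between 18 and 24 h rather than exactly 24 h; 100% = carrier-treated control wells.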 The settings on record: SK-BR-3 viability, CellTiter-Glo luminescence, at 10 µM, stronger effect = lower value. (ATP-based viability assays read luminescence as a measure of living cells.)
Test [4] is described as follows: HUVEC growth inhibition – cell-based, human, primary screen (AID 575;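 active = viability at or below 30% in both replicate assays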;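 also: 100% = median of untreated cell wells with 0.1% DMSO on each plate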). The settings on record: HUVEC proliferation, CellTiter-Glo luminescence, 72 h; at 10 µM; stronger effect = lower value. The gist of the method: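 Test system – primary HUVEC, no more than 12 passages · Dosing – one dose, 10 µM final, 0.1% DMSO · Times – 72 h treatment at 37 °C · Measured by – ATP-based CellTiter-Glo luminescent read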

Test [5] is described as follows: H69AR cell proliferation blockers – human, duplicate replicates, primary screen (AID 580;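 active = viability at or under a set limit in both replicates, limit being median viability minus 3 SD, cut at about 48% in these data, passing the limit was not always enough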;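 also: 100% = mean luminescence of untreated wells and 0% = no signal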). The settings on record: H69AR lung tumor cells viability, ATP luminescence, 72 h; at 10 µM; stronger effect = lower value.
The nature of test [6]: MRP1 drug-resistance reversers in H69AR cells – cell-based, doxorubicin co-treatment, pilot screen (AID 601;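 active = viability loss from added drug above about 55%, and viability with drug at most 40%, in both replicates, limit read from the data, passing the limit was not always enough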). The settings on record: CellTiter-Glo, 72 h, at 10 µM; for differential viability (reversal): stronger effect = higher value.
Test [7] in a line: yeast transport mutant growth inhibition pilot in 384-well plates, post-Golgi transport modulator project (AID 636; in the data active = inhibition above about 31%). The note with it: absorbance 615 nm, about 18 h, stronger effect = higher value.
Test [8] is described as follows: growth suppression of yeast trafficking mutant, preliminary HTS, modulators of trafficking downstream of Golgi apparatus project, 1536-format plate, OD 615 nm (AID 637; in the data active = inhibition above about 30%). The note with it: yeast transport mutant growth, absorbance 615 nm, 18 h; stronger effect = higher value.
Where [9] appears, read: H69AR cells + 2 uM doxorubicin, measured here: viability with 2 uM doxorubicin, stronger effect = lower value.
The mark [10] stands for this setting: H69AR cells, compound alone cytotoxicity.

Receptor tyrosine-protein kinase erbB-2 (Homo sapiens), sequence (P04626 whole entry, looked up): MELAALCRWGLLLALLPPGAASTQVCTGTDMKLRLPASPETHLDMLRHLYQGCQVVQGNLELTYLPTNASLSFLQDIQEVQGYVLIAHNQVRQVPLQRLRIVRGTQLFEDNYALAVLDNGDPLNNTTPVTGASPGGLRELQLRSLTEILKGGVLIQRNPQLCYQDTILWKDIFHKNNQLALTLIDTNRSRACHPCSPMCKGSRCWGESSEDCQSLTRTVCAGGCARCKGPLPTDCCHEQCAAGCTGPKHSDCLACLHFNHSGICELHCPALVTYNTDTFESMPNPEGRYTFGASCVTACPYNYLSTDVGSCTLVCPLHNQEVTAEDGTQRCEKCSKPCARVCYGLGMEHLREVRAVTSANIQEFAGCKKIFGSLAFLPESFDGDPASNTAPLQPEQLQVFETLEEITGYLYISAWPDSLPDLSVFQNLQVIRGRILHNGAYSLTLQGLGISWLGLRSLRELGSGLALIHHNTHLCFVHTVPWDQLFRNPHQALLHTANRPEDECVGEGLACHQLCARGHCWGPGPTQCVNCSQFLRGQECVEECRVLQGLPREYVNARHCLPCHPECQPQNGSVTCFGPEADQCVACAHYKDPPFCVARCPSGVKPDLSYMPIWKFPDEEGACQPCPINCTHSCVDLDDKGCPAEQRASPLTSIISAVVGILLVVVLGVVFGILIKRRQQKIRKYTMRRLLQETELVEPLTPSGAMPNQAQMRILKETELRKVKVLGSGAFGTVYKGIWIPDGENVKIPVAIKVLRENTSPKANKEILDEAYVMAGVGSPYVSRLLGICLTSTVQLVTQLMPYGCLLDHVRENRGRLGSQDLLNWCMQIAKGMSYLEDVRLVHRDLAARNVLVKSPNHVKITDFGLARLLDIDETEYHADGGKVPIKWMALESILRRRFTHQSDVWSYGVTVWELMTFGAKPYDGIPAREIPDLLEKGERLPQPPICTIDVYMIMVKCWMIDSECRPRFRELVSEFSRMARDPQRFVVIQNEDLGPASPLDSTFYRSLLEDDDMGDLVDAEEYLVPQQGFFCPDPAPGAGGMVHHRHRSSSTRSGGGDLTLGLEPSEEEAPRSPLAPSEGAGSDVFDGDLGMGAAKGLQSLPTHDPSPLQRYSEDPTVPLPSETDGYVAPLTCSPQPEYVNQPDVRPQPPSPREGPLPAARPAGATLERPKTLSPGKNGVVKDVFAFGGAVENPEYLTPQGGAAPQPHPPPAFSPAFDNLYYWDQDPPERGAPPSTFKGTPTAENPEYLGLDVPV

Turning to `CC(C)OC(=O)CSc1nnc(-c2ccco2)n1N`, the viability (commonly a read-out of living cells in per cent, often relative to untreated cells) was 99.5% in test [1]; 99.5% (inactive) in test [3]; 90.4% (inactive) in test [4]; 107% (inactive) in test [5]; 93.2% in test [6] (setting [9]); 107% in test [6] (setting [10]). Besides, the Her2 level in test [2] was 112% (inactive). The differential viability (reversal) in test [6] (H69AR cells + 2 uM doxorubicin) was 14% (inactive). For the same molecule, the inhibition (as a rule, the relative decrease from the control value, in per cent) in test [7] was -5% (inactive); in test [8], -5.33% (inactive).
For the molecule `CC(=O)c1ccc(-c2nc3ccccc3n2C)o1`, the viability was 104% in test [1]; 104% (inactive) in test [3]; 96.7% (inactive) in test [4]; 72.7% (inactive) in test [5]; 69.6% in test [6] (setting [9]); 72.7% in test [6] (setting [10]). In test [2], the Her2 level is 81% (inactive). For the same molecule, in test [6] (H69AR cells + 2 uM doxorubicin), the differential viability (reversal) is 3.04% (inactive). Further, the inhibition was -6.8% (inactive) in test [7] and -1.9% (inactive) in test [8].
Regarding `CCOC(=O)C1CCCN(C/C(O)=C(\C#N)c2nc(-c3ccc(Cl)cc3)cs2)C1` (stereo not given), the viability in test [1] is 78.5%; in test [3], 78.5% (inactive); in test [4], 71.8% (inactive); in test [5], 84.1% (inactive); in test [6] (setting [9]) it was 92.1%; in test [6] (setting [10]), 84.1%. For the same molecule, the Her2 level in test [2] was 101% (inactive). Besides, the differential viability (reversal) in test [6] (H69AR cells + 2 uM doxorubicin) was -7.97% (inactive). The results for the inhibition in test [7] and in test [8] were -6.16% (inactive) and -3.17% (inactive), respectively.
Take `CC(C)(C)Cc1nc(-c2ccccn2)no1`: the viability in test [1] is 95.5%; in test [3], 95.5% (inactive); in test [4], 88.4% (inactive); in test [5], 100% (inactive); in test [6] (setting [9]), 92.9%; in test [6] (setting [10]), 100%. The Her2 level in test [2] was 114% (inactive). In test [6] (H69AR cells + 2 uM doxorubicin), the differential viability (reversal) was 7.35% (inactive). The inhibition in test [7] is -1.82% (inactive); in test [8] it was -3.67% (inactive).
As to `O=C1CSC(=Nc2ccc(O)cc2)N1c1ccc(O)cc1`, the viability in test [1] is 93%; in test [3], 93% (inactive); in test [4], 89.2% (inactive); in test [5], 91.4% (inactive); in test [6] (setting [9]) it was 81.6%; in test [6] (setting [10]) it was 91.4%. Also, the Her2 level in test [2] is 89.5% (inactive). In addition, in test [6] (H69AR cells + 2 uM doxorubicin), the differential viability (reversal) was 9.79% (inactive). The results for the inhibition in test [7] and in test [8] were -7.07% (inactive) and -1.64% (inactive), respectively.
With `COc1ccc(C2/C(=C(/O)c3ccccc3)C(=O)C(=O)N2C)cc1` (stereo not given), the viability in test [1] is 102%; in test [3], 102% (inactive); in test [4], 107% (inactive); in test [5], 101% (inactive); in test [6] (setting [9]) it was 98.1%; in test [6] (setting [10]), 101%. Also, the Her2 level in test [2] is 83.5% (inactive). In addition, in test [6] (H69AR cells + 2 uM doxorubicin), the differential viability (reversal) was 3% (inactive). Besides, the figures for the inhibition in test [7] and in test [8] were -7.84% (inactive) and 1.97% (inactive), respectively.
On to `CN(C)CCCn1c(N)c(C#N)c2nc(C#N)c(C#N)nc21`, for which the viability in test [1] is 179%; in test [3], 179% (inactive); in test [4], 66.9% (inactive); in test [5], 90.1% (inactive); in test [6] (setting [9]), 93.1%; in test [6] (setting [10]), 90.1%. In test [2], the Her2 level is 47.5% (active). Also, in test [6] (H69AR cells + 2 uM doxorubicin), the differential viability (reversal) is -3.03% (inactive). The inhibition was -1.89% (inactive) in test [7] and -1.75% (inactive) in test [8].
For the molecule `CCc1cccc2c(=O)c(C(=O)NCCN3CCOCC3)c[nH]c12`, the viability in test [1] was 104%; in test [3], 104% (inactive); in test [4], 102% (inactive); in test [5], 108% (inactive); in test [6] (setting [9]), 90%; in test [6] (setting [10]), 108%. Also, the Her2 level in test [2] was 113% (inactive). In test [6] (H69AR cells + 2 uM doxorubicin), the differential viability (reversal) was 18.2% (inactive). For the same molecule, the inhibition is -5.47% (inactive) in test [7] and 1.29% (inactive) in test [8].
For the molecule `FC(F)(F)c1cccc(N2CCN(c3nnnn3-c3ccccc3)CC2)c1`, the viability is 85% in test [1]; 85% (inactive) in test [3]; 81% (inactive) in test [4]; 84.7% (inactive) in test [5]; 84.4% in test [6] (setting [9]); 84.7% in test [6] (setting [10]). Moreover, the Her2 level in test [2] was 88.5% (inactive). The differential viability (reversal) in test [6] (H69AR cells + 2 uM doxorubicin) is 0.31% (inactive). The inhibition was -5.84% (inactive) in test [7] and -2.22% (inactive) in test [8].
For the molecule `C=CCOc1ccc(/C(O)=C2\C(=O)C(=O)N(CCOC)C2c2cccnc2)cc1` (stereo not given), the viability was 99% in test [1]; 99% (inactive) in test [3]; 107% (inactive) in test [4]; 103% (inactive) in test [5]; 88.4% in test [6] (setting [9]); 103% in test [6] (setting [10]). The Her2 level in test [2] is 94.5% (inactive). Besides, the differential viability (reversal) in test [6] (H69AR cells + 2 uM doxorubicin) is 14.8% (inactive). Besides, the inhibition is -6.89% (inactive) in test [7] and 1.17% (inactive) in test [8].
As to `CC1CCN(S(=O)(=O)c2ccc3[nH]c(=O)cc(C(=O)O)c3c2)CC1`, the viability is 98% in test [1]; 98% (inactive) in test [3]; 106% (inactive) in test [4]; 105% (inactive) in test [5]; 88.3% in test [6] (setting [9]); 105% in test [6] (setting [10]). Further, the Her2 level in test [2] was 114% (inactive). Moreover, in test [6] (H69AR cells + 2 uM doxorubicin), the differential viability (reversal) was 17.1% (inactive). Also, the values for the inhibition in test [7] and in test [8] were -4.16% (inactive) and -4.1% (inactive), respectively.
Take `Cc1cc(Nc2ccccc2N2CCOCC2)n2ncnc2n1`: the viability was 94.5% in test [1]; 94.5% (inactive) in test [3]; 88% (inactive) in test [4]; 97.1% (inactive) in test [5]; 97.8% in test [6] (setting [9]); 97.1% in test [6] (setting [10]). For the same molecule, the Her2 level in test [2] was 96% (inactive). Also, the differential viability (reversal) in test [6] (H69AR cells + 2 uM doxorubicin) is -0.715% (inactive). The figures for the inhibition in test [7] and in test [8] were -2.43% (inactive) and 4.6% (inactive), respectively.
In the case of `CN(C)C(=O)N1CCC(C(=O)NC2CCCCCCC2)CC1`, the viability in test [1] was 90%; in test [3], 90% (inactive); in test [4] it was 105% (inactive); in test [5], 92.9% (inactive); in test [6] (setting [9]), 94.8%; in test [6] (setting [10]) it was 92.9%. In addition, the Her2 level in test [2] is 112% (inactive). For the same molecule, the differential viability (reversal) in test [6] (H69AR cells + 2 uM doxorubicin) was -1.97% (inactive). Besides, the inhibition is -3.21% (inactive) in test [7] and 7% (inactive) in test [8].
Consider `Cc1ccc(S(=O)(=O)N2CCOCC2)cc1C(=O)OCC(=O)N1CCc2ccccc2C1`, for which the viability in test [1] was 82.5%; in test [3], 82.5% (inactive); in test [4], 99.9% (inactive); in test [5] it was 87.9% (inactive); in test [6] (setting [9]) it was 95.2%; in test [6] (setting [10]) it was 87.9%. The Her2 level in test [2] was 87.5% (inactive). Moreover, the differential viability (reversal) in test [6] (H69AR cells + 2 uM doxorubicin) is -7.28% (inactive). Also, the inhibition in test [7] was -4% (inactive); in test [8] it was 2.95% (inactive).
With `CC(C(=O)NCCCN1CCOCC1)n1cccc1C(=O)c1ccccc1` (stereo not given), the viability is 90% in test [1]; 90% (inactive) in test [3]; 97.4% (inactive) in test [4]; 95% (inactive) in test [5]; 89.3% in test [6] (setting [9]); 95% in test [6] (setting [10]). The Her2 level in test [2] is 76.5% (inactive). The differential viability (reversal) in test [6] (H69AR cells + 2 uM doxorubicin) was 5.71% (inactive). Moreover, the inhibition is -2.37% (inactive) in test [7] and 0% (inactive) in test [8].
Take `c1cc(CNc2ccc3c(c2)OCO3)ccn1`: the viability was 80% in test [1]; 80% (inactive) in test [3]; 70.7% (inactive) in test [4]; 90% (inactive) in test [5]; 103% in test [6] (setting [9]); 90% in test [6] (setting [10]). Moreover, the Her2 level in test [2] is 92% (inactive). For the same molecule, the differential viability (reversal) in test [6] (H69AR cells + 2 uM doxorubicin) was -12.5% (inactive). Further, the inhibition in test [7] was -5.81% (inactive); in test [8] it was -2.13% (inactive).
